Reference: ChEMBL document CHEMBL4130541, “Nicrophorusamides A and B, Antibacterial Chlorinated Cyclic Peptides from a Gut Bacterium of the Carrion Beetle Nicrophorus concolor” (2017)
Activity calls are given as the source filed them. Non-standard residues stand in square brackets, D forms with d. Residues, ends and D or L forms follow the SMILES beside them. Trp(5-Cl) = N[C@@H](Cc1c[nH]c2ccc(Cl)cc12)C(=O)O; dAsn(3R-OH) = NC(=O)[C@H](O)[C@@H](N)C(=O)O; aIle = CC[C@@H](C)[C@H](N)C(=O)O; Orn = NCCC[C@H](N)C(=O)O

Columns and labels:
[1] = system: Escherichia coli; experiment: Antibacterial activity against Escherichia coli ATCC 25922 after 24 hrs by two fold serial dilution method; format: functional
Outline: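 Overnight culture grown in Mueller Hinton broth at 37 °C, centrifuged and washed twice in sterile water. Compound dissolved in DMSO, serially 2-fold diluted in MHB from 128 to 0.03 μg/mL, with DMSO held at 1% final. Inoculum 5 × 10^5 cfu/mL final. Incubated 24 h at 37 °C. MIC taken as the lowest concentration inhibiting growth.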

[2] = system: HCT-116; experiment: Cytotoxicity against human HCT116 cells; format: functional, cell-based
[3] = system: SNU-638; experiment: Cytotoxicity against human SNU638 cells; format: functional, cell-based
[4] = system: MDA-MB-231; experiment: Cytotoxicity against human MDA-MB-231 cells; format: functional, cell-based
[5] = system: Enterococcus faecium; experiment: Antibacterial activity against Enterococcus faecium ATCC 19434 after 24 hrs by two fold serial dilution method; format: functional; settings: ATCC 19434, 24 h
Outline: (§1)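 Bacteria grown overnight in Mueller Hinton broth at 37 °C, centrifuged and washed twice with sterile water. Compounds dissolved in DMSO, then 2-fold serial dilutions 128 to 0.03 μg/mL in broth, final DMSO 1%. Inoculum ~10^7 cfu/mL added to reach final 5 × 10^5 cfu/mL. Incubated 24 h at 37 °C. MIC = lowest concentration inhibiting growth.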

[6] = system: Trichophyton mentagrophytes; experiment: Antifungal activity against Trichophyton mentagrophytes IFM 40996; format: functional, organism-based
[7] = system: K562; experiment: Cytotoxicity against human K562 cells; format: functional, cell-based
[8] = system: SK-HEP1; experiment: Cytotoxicity against human SKHEP1 cells; format: functional, cell-based
[9] = system: Candida albicans; experiment: Antifungal activity against Candida albicans ATCC 10231; format: functional, organism-based
[10] = system: Staphylococcus aureus; experiment: Antibacterial activity against Staphylococcus aureus ATCC 25923 after 24 hrs by two fold serial dilution method; format: functional; settings: ATCC 25923, 24 h; outline: as §1
[11] = system: A549; experiment: Cytotoxicity against human A549 cells; format: functional, cell-based
[12] = system: Salmonella typhimurium; experiment: Antibacterial activity against Salmonella enterica ATCC 14028 after 24 hrs by two fold serial dilution method; format: functional; outline: as §1
[13] = system: Aspergillus fumigatus; experiment: Antifungal activity against Aspergillus fumigatus HIC 6094; format: functional, organism-based
[14] = system: Trichophyton rubrum; experiment: Antifungal activity against Trichophyton rubrum NBRC 9185; format: functional, organism-based
[15] = system: Enterococcus faecalis; experiment: Antibacterial activity against Enterococcus faecalis ATCC 19433 after 24 hrs by two fold serial dilution method; format: functional; settings: ATCC 19433, 24 h; outline: as §1

CC[C@@H](C)[C@@H]1NC(=O)[C@@H](CC(C)C)NC(=O)[C@@H](C(C)C)NC(=O)[C@H](Cc2c[nH]c3ccc(Cl)cc23)NC(=O)[C@@H](CC(N)=O)NC(=O)[C@H](CCCN)NC1=O
128 µg/mL: MIC [5] | MIC [15]
inactive: MIC [1] | Activity [2] | Activity [3] | Activity [4] | Activity [6] | Activity [7] | Activity [8] | Activity [9] | Activity [11] | MIC ([12]; Salmonella enterica subsp. enterica serovar Typhimurium) | Activity [13] | Activity [14]
64 µg/mL: MIC [10]

CC[C@@H](C)[C@@H]1NC(=O)[C@@H](CC(C)C)NC(=O)[C@@H](C(C)C)NC(=O)[C@H](Cc2c[nH]c3ccc(Cl)cc23)NC(=O)[C@@H]([C@@H](O)C(N)=O)NC(=O)[C@H](CCCN)NC1=O (cyclo([Orn][dAsn(3R-OH)][Trp(5-Cl)][dV][dL][aIle]))
inactive: MIC [1] | Activity [2] | Activity [3] | Activity [4] | Activity [6] | Activity [7] | Activity [8] | Activity [9] | Activity [11] | Activity [13] | Activity [14]
8 µg/mL: MIC [10]
16 µg/mL: MIC [5] | MIC ([12]; ATCC 14028, 24 h) | MIC [15]

CC1(C)S[C@@H]2[C@H](NC(=O)[C@H](N)c3ccccc3)C(=O)N2[C@H]1C(=O)O [AMPICILLIN]
0.13 µg/mL: MIC [10] | MIC ([12]; ATCC 14028, 24 h)
8 µg/mL: MIC ([1]; ATCC 25922, 24 h)
0.25 µg/mL: MIC [5]
0.5 µg/mL: MIC [15]
